KCNK9 inh: KCNK9 potassium channel inhibitors, primary screen, HEK293 cells, thallium flux | FluxOR thallium flux fluorescence; active compounds read low | Potassium channel subfamily K member 9 (Homo sapiens), Q9NPC2 | B-score at 10 µM | actives 1.2% (n = 310,000) | AID 488922, 2010;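 active = ratio B-score over 3 SD below the library mean, with starting fluorescence within 5 SD of its mean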;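 note: negative B-score means less thallium flux so channel inhibition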
Target sequence (Q9NPC2 whole entry, looked up): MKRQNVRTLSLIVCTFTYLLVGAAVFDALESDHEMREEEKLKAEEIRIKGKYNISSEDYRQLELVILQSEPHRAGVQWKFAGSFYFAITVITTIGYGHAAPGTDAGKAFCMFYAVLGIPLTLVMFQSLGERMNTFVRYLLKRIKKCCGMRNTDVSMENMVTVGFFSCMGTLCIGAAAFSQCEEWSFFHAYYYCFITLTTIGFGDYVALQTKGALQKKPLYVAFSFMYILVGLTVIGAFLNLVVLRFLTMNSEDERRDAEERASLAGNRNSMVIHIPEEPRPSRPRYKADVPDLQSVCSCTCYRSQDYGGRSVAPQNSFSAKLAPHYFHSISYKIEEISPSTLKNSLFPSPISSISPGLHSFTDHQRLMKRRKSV
KCNQ1 act: potentiators or activators of KCNQ1 channel, primary screen, cell-based, thallium flux, high-throughput. actives 0.35% (n = 310,000). Potassium voltage-gated channel subfamily KQT member 1 (Homo sapiens), P51787. CHO-K1 KCNQ1, thallium flux FluxOR fluorescence; active compounds read high. B-score at 10 µM;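 active = fluorescence ratio B-score, a plate-corrected score, at least three library SD, with initial intensity B-score within 5 SD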
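assay system = CHO-K1 cells stably expressing KCNQ1 | medium = assay buffer, equal DMSO in all wells | timing = 37 °C overnight plating, 90-min dark dye load, 20-min compound pretreatment | measured by = kinetic FluxOR thallium fluorescence, 10-s 1-Hz baseline, 110-s post-stimulus read | measure = fluorescence change relative to baseline, converted to B score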
hERG rescue: hERG rescue from dofetilide block, primary screen, cell-based, CHO-hERG, FluxOR thallium flux, dofetilide IC70 | Voltage-gated inwardly rectifying potassium channel KCNH2 (Homo sapiens), Q12809 | actives 0.51% (n = 310,000) | activation (rescue from dofetilide block), less the hit threshold, % at 10 µM | dofetilide IC70 present;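 active = activation above the mean of controls blocked by dofetilide plus 5 SD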;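 note: thallium influx through hERG after potassium depolarization seen as dye fluorescence rise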
Kir21 inh: inhibitors of mouse Kir2.1 inward-rectifier potassium channel | Inward rectifier potassium channel 2 (Mus musculus), P35561 | HEK293-Kir2.1, FluxOR thallium flux fluorescence; active compounds read low | B-score at 10 µM | actives 0.85% (n = 310,000) | AID 1672, 2009;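 active = fluorescence ratio B-score at or below minus 3 SD of library scores, with starting-brightness B-score within 2 SD, cut at about -4.2 in these data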;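 note: channel flux triggered by added potassium and thallium sulfate stimulus; B-score of peak minus minimum fluorescence over baseline after thallium stimulus; more negative B-score means stronger Kir2.1 block with less thallium influx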
KCNK3 block: human KCNK3 channel inhibitors, primary screen, CHO cells, FluxOR thallium flux, B-score | B-score at 10 µM | FluxOR fluorescence; active compounds read low | Potassium channel subfamily K member 3 (Homo sapiens), O14649 | actives 0.84% (n = 340,000);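 active = B-score under library mean minus 4 SD, starting fluorescence ratio at most library mean plus 5 SD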;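 note: more negative B-score means stronger inhibition of thallium flux through KCNK3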
KCNQ1 block: inhibitors of human KCNQ1 channel, primary screen, cell-based, thallium flux, high-throughput. CHO-K1 KCNQ1, FluxOR thallium flux fluorescence; active compounds read high. actives 1.3% (n = 310,000). B-score at 10 µM;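 active = compounds whose thallium flux B-score, printed positive for inhibition, exceeds three library SD while starting fluorescence stays within three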;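 note: channel opened by potassium depolarization with thallium stimulus after 20 min compound exposure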
* = called active by the depositor. Rows were chosen to be rich in hits. Some 3.8% of all compounds tested hit in one or more screens of this group.

Results for NC(N)=N/N=C/c1ccc(N2CCOCC2)cc1 ?
KCNK9 inh: inactive; KCNQ1 act: inactive; hERG rescue: -13; Kir21 inh: -0.94; KCNK3 block: inactive; KCNQ1 block: inactive

How did CCC1CO/C(=C(\C(Cl)=C(Cl)Cl)[N+](=O)[O-])N1Cc1ccc(Cl)nc1 (stereo not given) do in these assays?
KCNK9 inh: inactive; KCNQ1 act: inactive; hERG rescue: -8; Kir21 inh: 1.5; KCNK3 block: inactive; KCNQ1 block: inactive

What do the screens show for `CNc1ccc2oc(C[C@H]3O[C@@]4(CC[C@H]3C)O[C@H]([C@H](C)C(=O)c3ccc[nH]3)[C@H](C)C[C@H]4C)nc2c1C(=O)O`?
KCNK9 inh: inactive; KCNQ1 act: 38*; hERG rescue: -5; Kir21 inh: 0; KCNK3 block: inactive; KCNQ1 block: inactive

Results for CCOP(=S)(OCC)N1CC1 ?
KCNK3 block: inactive

Results for O=c1[nH]c(O)c(/C=C2/C=CC(c3cc(Cl)ccc3Cl)=N2)c(=O)[nH]1 ?
KCNK9 inh: inactive; KCNQ1 act: inactive; hERG rescue: 7.2*; Kir21 inh: 0.34; KCNK3 block: inactive; KCNQ1 block: inactive

What do the screens show for `CC(C)CNC(=O)/C=C/C=C/CCCCCC/C=C/c1ccc2c(c1)OCO2`?
KCNK3 block: -9.4*

What do the screens show for `CN(C)S(=O)(=O)c1cc(NC(=O)COC(=O)Cc2ccccc2)ccc1Cl`?
KCNK9 inh: inactive; KCNQ1 act: inactive; hERG rescue: -5; Kir21 inh: 0.53; KCNK3 block: inactive; KCNQ1 block: 6*

Results for CCOc1ccc(C=C2C(=O)NC(=S)NC2=O)cc1OCC ?
KCNK3 block: inactive

What do the screens show for `CC1Oc2cc3c(-c4c(O)cc(O)c5c(O)c6c(cc45)OC(C)C(C)C6=O)c(O)cc(O)c3c(O)c2C(=O)C1C` (stereo not given)?
KCNK9 inh: inactive; KCNQ1 act: inactive; hERG rescue: -2; Kir21 inh: 0.2; KCNK3 block: inactive; KCNQ1 block: inactive

Results for O=C1/C(=C/c2cc3c(cc2Cl)OCO3)N2CCC1CC2 ?
KCNK9 inh: inactive; KCNQ1 act: inactive; hERG rescue: -10; Kir21 inh: -0.05; KCNQ1 block: inactive

Results for Cc1c(C(=O)Nc2ccccc2)c2cc(O)ccc2n1Cc1ccccc1 ?
KCNK9 inh: inactive; KCNQ1 act: inactive; hERG rescue: -11; Kir21 inh: -1.2; KCNK3 block: inactive; KCNQ1 block: inactive

What do the screens show for `CCOc1cc(C2C(C#N)=C(N)Oc3c2c(=O)oc2ccccc32)ccc1OC(=O)c1cccs1` (stereo not given)?
KCNK9 inh: inactive; KCNQ1 act: inactive; hERG rescue: -9; Kir21 inh: -0.13; KCNK3 block: inactive; KCNQ1 block: inactive

Results for C=C1C(=O)[C@@]23C[C@H]4[C@@H]5[C@@]6(C)CCC[C@@]57[C@@H]2[C@@H](O)[C@@H]1C[C@H]3[C@H]7N4C6 ?
KCNK9 inh: inactive; KCNQ1 act: inactive; hERG rescue: -4; Kir21 inh: -0.85; KCNK3 block: inactive; KCNQ1 block: inactive

What do the screens show for `CCCn1c(C)cc(C=O)c1C`?
KCNK9 inh: inactive; KCNQ1 act: inactive; hERG rescue: 5.6*; Kir21 inh: 0.25; KCNK3 block: inactive; KCNQ1 block: inactive

How did CCCCCCCSc1cc(OC)c(CCN(C)C)cc1OC do in these assays?
KCNK9 inh: inactive; KCNQ1 act: inactive; hERG rescue: -26; Kir21 inh: -9.9*; KCNK3 block: inactive; KCNQ1 block: inactive

How did COc1ccc(OC)c(N2C(=O)/C(=C/c3ccco3)C(=O)NC2=S)c1 do in these assays?
KCNK9 inh: inactive; KCNQ1 act: inactive; hERG rescue: 8.4*; Kir21 inh: 1.9; KCNQ1 block: inactive

What do the screens show for `COC(=O)C1CN(C#N)N(c2ccc(Cl)cc2)C12c1ccccc1-c1ccccc12` (stereo not given)?
KCNK9 inh: -8.9*; KCNQ1 act: inactive; hERG rescue: -5; Kir21 inh: 1.5; KCNK3 block: inactive; KCNQ1 block: inactive

What do the screens show for `COc1cc(C(=O)OC2C[C@H]3CC[C@@H](C2)N3)ccc1O` (stereo not given in full)?
KCNK9 inh: inactive; KCNQ1 act: inactive; hERG rescue: -3; Kir21 inh: 1.6; KCNK3 block: inactive; KCNQ1 block: inactive

What do the screens show for `CN1C(=O)/C(=C/c2ccc(Cl)s2)C(=O)NC1=S`?
KCNK9 inh: inactive; KCNQ1 act: inactive; hERG rescue: 5.2*; Kir21 inh: 0.27; KCNK3 block: inactive; KCNQ1 block: inactive

How did COC(=O)c1cccc(NC(=O)N2C[C@H]3C[C@@H](C2)c2cccc(=O)n2C3)c1 do in these assays?
KCNK9 inh: inactive; KCNQ1 act: inactive; hERG rescue: -7; Kir21 inh: -0.39; KCNK3 block: inactive; KCNQ1 block: inactive

Results for Cn1cc(/C=C2\C(=O)NC(=O)N(c3ccccc3)C2=O)c2ccccc21 ?
KCNK9 inh: -8*; KCNQ1 act: inactive; hERG rescue: -8; Kir21 inh: 0.01; KCNK3 block: inactive; KCNQ1 block: inactive

Results for O=C(O)Cn1cc(/C=C2\C(=O)NC(=O)N(c3ccc(Cl)cc3)C2=O)c2ccccc21 ?
KCNK9 inh: inactive; KCNQ1 act: inactive; hERG rescue: -5; Kir21 inh: -0.83; KCNK3 block: inactive; KCNQ1 block: inactive

Results for COC(=O)C1=C(c2ccc(F)cc2OCc2ccccc2)C[C@@H]2CC[C@H]1N2C(=O)N1CCOCC1 ?
KCNK3 block: inactive

Results for CN1CCN(CCOC2c3ccccc3CSc3ccc(Cl)cc32)CC1 (stereo not given) ?
KCNK9 inh: inactive; KCNQ1 act: inactive; hERG rescue: -6; Kir21 inh: -4.8*; KCNK3 block: inactive; KCNQ1 block: inactive

What do the screens show for `CCCC1CCCCC12C(=O)NC(=O)NC2=O` (stereo not given)?
KCNK3 block: inactive

How did COC(=O)C1=C(c2c(C)noc2C)C[C@@H]2CC[C@H]1N2C(=O)NCC1CC1 do in these assays?
KCNK3 block: inactive

What do the screens show for `CN(C)S(=O)(=O)c1cc(NC(=O)C[N+]23CCN(CC2)CC3)ccc1Cl`?
KCNK9 inh: inactive; KCNQ1 act: inactive; hERG rescue: -6; Kir21 inh: 2.4; KCNK3 block: inactive; KCNQ1 block: inactive

Results for Oc1ccc(C(=C(Cl)Cl)c2ccc(O)cc2)cc1 ?
KCNK9 inh: inactive; KCNQ1 act: inactive; hERG rescue: -20; Kir21 inh: -5.6*; KCNQ1 block: 6*

What do the screens show for `CC(C)(C)c1ccc(CSc2cnn(C(C)(C)C)c(=O)c2Cl)cc1`?
KCNK9 inh: inactive; KCNQ1 act: inactive; hERG rescue: -15; Kir21 inh: 2; KCNK3 block: inactive; KCNQ1 block: 11*

Results for O=c1[nH]c(O)c(N=Nc2ccc(SC(F)F)cc2)c(=O)[nH]1 ?
KCNK9 inh: inactive; KCNQ1 act: inactive; hERG rescue: -8; Kir21 inh: 0.07; KCNK3 block: inactive; KCNQ1 block: inactive
